How the values were obtained:
Monkey [1] = assay: Efficiency of chelation measured as net iron excretion/total iron-binding capacity of 150 umol/kg compound administered sc in monkeys; format: functional, Cercopithecidae
Procedure, shortened: (§1)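 Cebus apella monkeys iron-overloaded with iv iron dextran (~500 mg Fe/kg), rested ≥60 days. Dosed sc as aqueous suspension or sodium salt solution (DFO in sterile H2O, 1 mL/kg). Feces and urine collected at 24 h intervals from 4 days pre-dose to 5 days post-dose; iron by flame AA. Efficiency is 2-day post-dose iron minus 4-day baseline mean, divided by theoretical output. n = 4; mean ± SEM.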

Rattus norvegicus [2] = assay: Efficiency of chelation measured as net iron excretion/total iron-binding capacity of 300 umol/kg compound administered sc in rats; format: functional
Procedure, shortened: (§2)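 Bile duct-cannulated male Sprague-Dawley rats (~450 g), anesthetized with sodium pentobarbital 55 mg/kg ip. Chelator given po or sc in 40% Cremophor RH-40/water. Bile collected every 3 h for 24 h, urine at 24 h; iron by flame AA. Net excretion is treated minus control. Theoretical output assumes 1:1 or 2:1 ligand/iron by denticity. n = 4; mean ± SEM.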

Rattus norvegicus [3] = assay: Efficiency of chelation measured as net iron excretion/total iron-binding capacity of 300 umol/kg compound administered po in rats; format: functional; procedure, shortened: as §2
Monkey [4] = assay: Efficiency of chelation measured as net iron excretion/total iron-binding capacity of 300 umol/kg compound administered sc in monkeys; format: functional, Cercopithecidae; procedure, shortened: as §1
Monkey [5] = assay: Efficiency of chelation measured as net iron excretion/total iron-binding capacity of 300 umol/kg compound administered po in monkeys; format: functional, Cercopithecidae
Rattus norvegicus [6] = assay: Efficiency of chelation measured as net iron excretion/total iron-binding capacity of 150 umol/kg compound administered sc in rats; format: functional; procedure, shortened: as §2
Rattus norvegicus [7] = assay: Efficiency of chelation measured as net iron excretion/total iron-binding capacity of 150 umol/kg compound administered po in rats; format: functional; procedure, shortened: as §2
Monkey [8] = assay: Efficiency of chelation measured as net iron excretion/total iron-binding capacity of 75 umol/kg compound administered sc in monkey; format: functional, Cercopithecidae; procedure, shortened: as §1
Monkey [9] = assay: Efficiency of chelation measured as net iron excretion/total iron-binding capacity of 150 umol/kg compound administered sc in monkey; format: functional, Cercopithecidae; procedure, shortened: as §1
Monkey [10] = assay: Efficiency of chelation measured as net iron excretion/total iron-binding capacity of 150 umol/kg compound administered po in monkey; format: functional, Cercopithecidae

Compound | Efficiency (Monkey [1]) [%] | Efficiency (Rattus norvegicus [2]) [%] | Efficiency (Rattus norvegicus [3]) [%] | Efficiency (Monkey [4]) [%] | Efficiency (Monkey [5]) [%] | Efficiency (Rattus norvegicus [6]) [%] | Efficiency (Rattus norvegicus [7]) [%] | Efficiency (Monkey [8]) [%] | Efficiency (Monkey [9]) [%] | Efficiency (Monkey [10]) [%]
O=C(O)[C@H]1CSC(c2ccc(O)cc2O)=N1 | 5.6 | 2.1 | 2.9 | 5.3 | 5.3 |  |  |  |  | 
O=C(O)[C@H]1CSC(c2cc(CCCOCCCOCCCc3cc(C4=N[C@@H](C(=O)O)CS4)c(O)cc3O)c(O)cc2O)=N1 |  |  |  |  |  | 6.5 | 0.9 | 3.2 | 2.1 | 
CC(=O)N(O)CCCCCNC(=O)CCC(=O)N(O)CCCCCNC(=O)CCC(=O)N(O)CCCCCN [DEFEROXAMINE] |  |  |  |  |  | 2.8 | 1.1 |  | 5.5 | 0.1

— ChEMBL document CHEMBL1144875, “Desferrithiocin analogue based hexacoordinate iron(III) chelators” (2003)
